Substitutions are numbered along the chain they refer to. Like-named read-outs stand apart in the source and are kept apart here.
Key:
Format in all cases: cell-based
Conditions in all cases: read-out: Apparent affinity (K1/2)
CLC-0 E166N mutant = biological target: T1, CLC-0 E166N mutant (Torpedo marmorata, UniProt P21564, C212S/E166N)
T1 sequence (P21564 1-805 E166N/C212S): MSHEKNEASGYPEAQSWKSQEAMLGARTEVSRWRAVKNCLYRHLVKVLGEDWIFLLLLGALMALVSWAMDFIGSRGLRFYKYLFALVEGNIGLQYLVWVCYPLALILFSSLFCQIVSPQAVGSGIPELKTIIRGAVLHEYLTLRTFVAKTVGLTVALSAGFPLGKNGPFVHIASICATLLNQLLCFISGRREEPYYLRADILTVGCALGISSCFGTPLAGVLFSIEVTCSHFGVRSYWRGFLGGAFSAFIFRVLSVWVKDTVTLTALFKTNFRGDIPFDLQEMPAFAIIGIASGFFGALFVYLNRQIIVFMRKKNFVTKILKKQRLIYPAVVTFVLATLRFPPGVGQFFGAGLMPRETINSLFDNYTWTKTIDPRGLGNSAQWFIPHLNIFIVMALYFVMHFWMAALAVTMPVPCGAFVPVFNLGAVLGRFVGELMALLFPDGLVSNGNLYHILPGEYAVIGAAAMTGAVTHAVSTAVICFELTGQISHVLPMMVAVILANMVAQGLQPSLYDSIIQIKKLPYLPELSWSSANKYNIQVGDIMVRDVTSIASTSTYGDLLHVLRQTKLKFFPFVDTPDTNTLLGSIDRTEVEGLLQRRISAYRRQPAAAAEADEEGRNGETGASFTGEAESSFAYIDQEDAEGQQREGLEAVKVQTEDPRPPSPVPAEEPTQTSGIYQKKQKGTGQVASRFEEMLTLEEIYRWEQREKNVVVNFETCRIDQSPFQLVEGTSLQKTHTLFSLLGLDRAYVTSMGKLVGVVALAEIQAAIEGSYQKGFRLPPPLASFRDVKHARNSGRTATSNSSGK
How it was run: (§1)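 CLC-0 mutants in the C212S background were transfected into HEK293 cells with lipofectamine and recorded 1–3 d later as excised inside-out patches. Both sides held 130 mM NaCl, 5 mM MgCl2, 10 mM HEPES and 1 mM EGTA, pH 7.4. CPA was perfused continuously onto the cytoplasmic face. Steady-state current over the last 10 ms was normalized to bracketing blocker-free controls and fitted to a Langmuir function for K1/2. Values are mean ± SEM of ~4–6 patches.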

CLC-0 E166V mutant = biological target: T2, CLC-0 E166V mutant (Torpedo marmorata, UniProt P21564, C212S/E166V)
T2 sequence (P21564 1-805 E166V/C212S): T1 sequence (P21564 1-805 E166N/C212S) with N166V
How it was run: as §1

CLC-0 E166W mutant = biological target: T3, CLC-0 E166W mutant (Torpedo marmorata, UniProt P21564, C212S/E166W)
T3 sequence (P21564 1-805 E166W/C212S): T1 sequence (P21564 1-805 E166N/C212S) with N166W
How it was run: as §1

O=C(O)COc1ccc(Cl)cc1 [CPA, p-chlorophenoxy acetate]
IC50 (CLC-0 E166N mutant; −40 mV): 9750 ± 570 µM
IC50 (CLC-0 E166N mutant; −60 mV): 5780 ± 220 µM
IC50 (CLC-0 E166N mutant; −80 mV): 3270 ± 90 µM
IC50 (CLC-0 E166N mutant; −100 mV): 1850 ± 40 µM
IC50 (CLC-0 E166N mutant; −120 mV): 1060 ± 20 µM
IC50 (CLC-0 E166N mutant; −140 mV): 620 ± 20 µM
IC50 (CLC-0 E166N mutant; −160 mV): 380 ± 10 µM
IC50 (CLC-0 E166V mutant; −40 mV): 676 ± 78 µM
IC50 (CLC-0 E166V mutant; −60 mV): 373 ± 37 µM
IC50 (CLC-0 E166V mutant; −80 mV): 198 ± 15 µM
IC50 (CLC-0 E166V mutant; −100 mV): 113 ± 10 µM
IC50 (CLC-0 E166V mutant; −120 mV): 65 ± 7 µM
IC50 (CLC-0 E166V mutant; −140 mV): 40 ± 4 µM
IC50 (CLC-0 E166V mutant; −160 mV): 26 ± 3 µM
IC50 (CLC-0 E166W mutant; −60 mV): 13200 ± 2100 µM
IC50 (CLC-0 E166W mutant; −80 mV): 6660 ± 980 µM
IC50 (CLC-0 E166W mutant; −100 mV): 3490 ± 410 µM
IC50 (CLC-0 E166W mutant; −120 mV): 1860 ± 220 µM
IC50 (CLC-0 E166W mutant; −140 mV): 970 ± 130 µM
IC50 (CLC-0 E166W mutant; −160 mV): 550 ± 70 µM

CCCCCCCC(=O)O [octanoate]
IC50 (CLC-0 E166N mutant; −40 mV): 4930 ± 180 µM
IC50 (CLC-0 E166N mutant; −60 mV): 2550 ± 47 µM
IC50 (CLC-0 E166N mutant; −80 mV): 1340 ± 29 µM
IC50 (CLC-0 E166N mutant; −100 mV): 694 ± 18 µM
IC50 (CLC-0 E166N mutant; −120 mV): 380 ± 9 µM
IC50 (CLC-0 E166N mutant; −140 mV): 212 ± 4 µM
IC50 (CLC-0 E166N mutant; −160 mV): 125 ± 2 µM
IC50 (CLC-0 E166V mutant; −40 mV): 231 ± 14 µM
IC50 (CLC-0 E166V mutant; −60 mV): 126 ± 6.5 µM
IC50 (CLC-0 E166V mutant; −80 mV): 67.2 ± 3.7 µM
IC50 (CLC-0 E166V mutant; −100 mV): 35.3 ± 2.8 µM
IC50 (CLC-0 E166V mutant; −120 mV): 18.4 ± 1.5 µM
IC50 (CLC-0 E166V mutant; −140 mV): 10.2 ± 0.8 µM
IC50 (CLC-0 E166V mutant; −160 mV): 6 ± 0.4 µM
IC50 (CLC-0 E166W mutant; −80 mV): 19200 ± 3300 µM
IC50 (CLC-0 E166W mutant; −100 mV): 13000 ± 2000 µM
IC50 (CLC-0 E166W mutant; −120 mV): 8600 ± 1300 µM
IC50 (CLC-0 E166W mutant; −140 mV): 5530 ± 870 µM
IC50 (CLC-0 E166W mutant; −160 mV): 3500 ± 590 µM
